ChEMBL document CHEMBL2424600, “Synthetic polyamines activating autophagy: effects on cancer cell death” (Eur J Med Chem, 2013)
Activity calls are given as the source filed them. The rule behind the calls is not given here.

How the values were obtained:
Thymocyte = test: Cytotoxicity against rat thymocytes assessed as cell survival after 24 hrs by trypan blue exclusion assay; type: cell-based
In short: (§1)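 Cells exposed 24 h to increasing concentrations (DMSO vehicle, 0.1% of medium; controls got DMSO) at 37 °C, 5% CO2. Viability by trypan blue exclusion, triplicate samples, at least 10 fields counted each; survival as % of viable cells vs control. IC50 read from dose–response curve as concentration giving 50% survival.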

[1] = Cytotoxicity against human C-28/I2 cells assessed as cell survival after 24 hrs by trypan blue exclusion assay; type: cell-based; conditions: C28/I2, 24 h; in short: as §1
HeLa [2] = test: Cytotoxicity against human HeLa cells assessed as cell survival after 24 hrs by trypan blue exclusion assay; type: functional, cell-based; in short: as §1
HeLa [3] = test: Induction of autophagy in human HeLa cells assessed as appearance of vacuoles in cytoplasm containing mitochondrion at 2 uM after 24 hrs by transmission electron microscopic analysis; type: functional, cell-based
In short: (§2)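 HeLa seeded on glass slides at 1.3 × 10^6 cells/well for 24 h, treated 24 h with 2 µM, fixed in 2.5% glutaraldehyde in 0.1 M phosphate buffer 2 h at 4 °C, post-fixed in 1% OsO4 1 h at 4 °C, examined by transmission electron microscopy for cytoplasmic vacuoles.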

HeLa [4] = test: Cytotoxicity against human HeLa cells assessed as decrease in cell survival at 2 uM after 24 hrs at pH 6.4 by trypan blue exclusion assay; type: functional, cell-based
In short: (§3)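 HeLa given 2 µM for 24 h with uptake-modifying conditions: 0.5 mM spermine plus 1 mM aminoguanidine (inhibits serum amine oxidases); 0.1 mM DFMO with 48 h pretreatment; or medium adjusted to pH 6.4 with HCl instead of 7.2. Survival by trypan blue exclusion vs control; triplicate means ± S.E.M.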

HeLa [5] = test: Cytotoxicity against human HeLa cells assessed as decrease in cell survival at 2 uM after 24 hrs by trypan blue exclusion assay in presence of DFMO; type: functional, cell-based; in short: as §3
HeLa [6] = test: Cytotoxicity against human HeLa cells assessed as decrease in cell survival at 2 uM after 24 hrs by trypan blue exclusion assay in presence of spermine; type: functional, cell-based; in short: as §3
HeLa [7] = test: Cytotoxicity against human HeLa cells assessed as decrease in cell survival at 2 uM after 24 hrs by trypan blue exclusion assay relative to control; type: functional; conditions: read-out: Survival
In short: (§4)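 HeLa cells grown in EMEM with 10% FBS, 1% glutamine, 1% nonessential amino acids, 1 mM pyruvate and antibiotics at 37 °C in 5% CO2. Compound added from DMSO stock (DMSO 0.1% of volume; controls got DMSO only) and exposed 24 h. Viability read by trypan blue exclusion in triplicate samples, at least 10 fields counted. Survival given as % viable cells versus control.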

HeLa [8] = test: Cytotoxicity against human HeLa cells assessed as decrease in cell survival up to 3 mM after 24 hrs by trypan blue exclusion assay in presence of N-acetylcysteine; type: functional, cell-based
In short: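 HeLa exposed 24 h to the indicated concentrations with or without 5 mM N-acetylcysteine. Survival by trypan blue exclusion relative to control; triplicate means ± S.E.M.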

HeLa [9] = test: Induction of intracellular peroxide formation in human HeLa cells at 2 uM after 3 hrs by DCFDA staining-based flow cytometric analysis; type: functional, cell-based
In short: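 HeLa treated 3 h with 2 µM, then loaded with 5 µM DCFDA for 30 min at 37 °C. DCF fluorescence measured by flow cytometry with logarithmic amplification; mean fluorescence channel vs DMSO control.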

HeLa [10] = test: Disruption of mitochondrial membrane potential in human HeLa cells at 2 uM after 4 hrs by DiOC6/propidium iodide staining-based flow cytometric analysis; type: functional
In short: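 After treatment, HeLa (1 × 10^6 cells/mL) stained with 4 nM DiOC6 for 40 min at 37 °C in the dark, counterstained with 5 µg/mL propidium iodide to exclude dead cells. Flow cytometry with logarithmic amplification, argon laser; mean green fluorescence channel recorded.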

HeLa [11] = test: Induction of autophagy in human HeLa cells assessed as appearance of acidic vesicular organelles at 2 uM after 3 hrs by acridine orange staining-based immunofluorescence microscopic analysis; type: functional, cell-based
In short: (§5)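 HeLa treated 3 h with DMSO or 2 µM, with or without 2 h pretreatment with 5 mM NAC; stained with acridine orange and imaged by fluorescence microscopy for cells with orange–red acidic vesicular organelles. Two independent experiments.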

HeLa [12] = test: Induction of autophagy in human HeLa cells assessed as appearance of acidic vesicular organelles at 2 uM after 3 hrs by acridine orange staining-based immunofluorescence microscopic analysis in presence of N-acetylcysteine; type: functional, cell-based; in short: as §5
HeLa [13] = test: Induction of autophagy in human HeLa cells assessed as conversion of LC3-1 protein to LC3-2 protein at 2 uM after 3 hrs by Western blot analysis; type: functional, cell-based
In short: (§6)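 HeLa treated 3 h with 2 µM in presence or absence of 5 mM NAC; 50 µg protein analysed by Western blot with monoclonal antibody recognising LC3-I (18 kDa) and LC3-II (16 kDa).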

HeLa [14] = test: Induction of autophagy in human HeLa cells assessed as conversion of LC3-1 protein to LC3-2 protein at 2 uM after 3 hrs by Western blot analysis in presence of N-acetylcysteine; type: functional, cell-based; in short: as §6
HeLa [15] = test: Induction of autophagy in human HeLa cells assessed as conversion of LC3-1 protein to LC3-2 protein at 2 uM after 3 hrs by Western blot analysis in presence of bafilomycin A; type: functional, cell-based
HeLa [16] = test: Induction of autophagy in human HeLa cells transfected with Atg5 siRNA assessed as acidic vesicles accumulation at 2 uM after 24 hrs by acridine orange staining-based immunofluorescence microscopic analysis relative to cell transfected with control siRNA; type: functional
In short: (§7)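 HeLa at 50% confluence transfected 24 h with 100 nM (final) Atg5 or control siRNA, then after a further 24 h incubated 24 h ± 2 µM compound. Cell death by trypan blue; acidic vesicle accumulation by acridine orange staining. Atg5 knockdown checked by blot. Triplicate means ± S.E.M.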

HeLa [17] = test: Cytotoxicity against human HeLa cells transfected with Atg5 siRNA assessed as decrease in cell survival at 2 uM after 24 hrs by trypan blue exclusion assay; type: functional, cell-based; in short: as §7
HeLa [18] = test: Induction of apoptosis in human HeLa cells assessed as increase in caspase 3/7 activity at 2 uM after 24 hrs by DEVD-based fluorometric analysis; type: functional, cell-based
In short: (§8)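 HeLa treated 24 h with 25 µM DENSPM (positive control) or the indicated concentrations of compound; DEVDase (caspase 3/7) activity measured. Means ± S.E.M. of three replicates vs control.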

HeLa [19] = test: Induction of apoptosis in human HeLa cells assessed as chromatin condensation at 2 uM after 24 hrs by DAPI staining assay; type: functional, cell-based
In short: (§9)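 HeLa treated 24 h with 2 µM, then stained with DAPI and scored for chromatin condensation and nuclear fragmentation/condensation.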

HeLa [20] = test: Induction of apoptosis in human HeLa cells assessed as nuclear fragmentation at 2 uM after 24 hrs by DAPI staining assay; type: functional, cell-based; in short: as §9
HeLa [21] = test: Induction of apoptosis in human HeLa cells assessed as nuclear condensation at 2 uM after 24 hrs by DAPI staining assay; type: functional, cell-based; in short: as §9
HeLa [22] = test: Cytotoxicity against human HeLa cells assessed as decrease in cell survival at 2 uM after 24 hrs by trypan blue exclusion assay in presence of Z-VADfmk; type: functional, cell-based
In short: (§10)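 HeLa pretreated 2 h with Z-VADfmk (50 µM) or necrostatin-1 (20 µM), then exposed to compound for 24 h. Viability by trypan blue exclusion, survival as % of viable control cells; means ± S.E.M. of three determinations.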

HeLa [23] = test: Cytotoxicity against human HeLa cells assessed as decrease in cell survival at 2 uM after 24 hrs by trypan blue exclusion assay in presence of necrostatin-1; type: functional, cell-based; in short: as §10
HeLa [24] = test: Induction of autophagy in human HeLa cells assessed as appearance of vacuoles in cytoplasm containing organic materials at 2 uM after 24 hrs by transmission electron microscopic analysis; type: functional, cell-based; in short: as §2
[25] = Cytotoxicity against human SH-SY5Y cells assessed as cell survival after 48 hrs by trypan blue exclusion assay; type: functional, cell-based
In short: (§11)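 Cells exposed 48 h to increasing concentrations in DMSO (0.1% of medium) at 37 °C, 5% CO2. Trypan blue exclusion counts, at least 10 fields per sample, survival as % of viable control cells. IC50 interpolated from dose–response curve; means ± S.E.M. of three to four replicates.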

HeLa [26] = test: Cytotoxicity against human HeLa cells assessed as cell survival after 48 hrs by trypan blue exclusion assay; type: functional, cell-based; in short: as §11
HT-29 [27] = test: Cytotoxicity against human HT-29 cells assessed as cell survival after 48 hrs by trypan blue exclusion assay; type: functional, cell-based; conditions: HT-29, 48 h; in short: as §11
HL-60 [28] = test: Cytotoxicity against human HL60 cells assessed as cell survival after 48 hrs by trypan blue exclusion assay; type: functional, cell-based; conditions: HL-60, 48 h; in short: as §11
LoVo [29] = test: Cytotoxicity against human LoVo cells assessed as cell survival after 48 hrs by trypan blue exclusion assay; type: functional, cell-based; in short: as §11
U2OS [30] = test: Cytotoxicity against human U2OS cells assessed as cell survival after 48 hrs by trypan blue exclusion assay; type: functional, cell-based; in short: as §11
SAOS-2 [31] = test: Cytotoxicity against human p53-deficient Saos2 cells assessed as cell survival after 48 hrs by trypan blue exclusion assay; type: functional, cell-based; conditions: SAOS-2, 48 h; in short: as §11
HT-29 [32] = test: Cytotoxicity against human HT-29 cells assessed as cell survival after 24 hrs by trypan blue exclusion assay; type: functional, cell-based; conditions: HT-29, 24 h; in short: as §1
[33] = Cytotoxicity against human SH-SY5Y cells assessed as cell survival after 24 hrs by trypan blue exclusion assay; type: functional, cell-based; in short: as §1
LoVo [34] = test: Cytotoxicity against human LoVo cells assessed as cell survival after 24 hrs by trypan blue exclusion assay; type: functional, cell-based; in short: as §1
HL-60 [35] = test: Cytotoxicity against human HL60 cells assessed as cell survival after 24 hrs by trypan blue exclusion assay; type: functional, cell-based; conditions: HL-60, 24 h; in short: as §1
U2OS [36] = test: Cytotoxicity against human U2OS cells assessed as cell survival after 24 hrs by trypan blue exclusion assay; type: functional, cell-based; in short: as §1
SAOS-2 [37] = test: Cytotoxicity against human p53-deficient Saos2 cells assessed as cell survival after 24 hrs by trypan blue exclusion assay; type: functional, cell-based; conditions: SAOS-2, 24 h; in short: as §1
HeLa [38] = test: Induction of autophagy in human HeLa cells assessed as conversion of LC3-1 protein to LC3-2 protein at 25 uM after 24 hrs by Western blot analysis; type: functional, cell-based
In short: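 HeLa incubated 24 h with DENSPM (25 µM) or spermidine (8 mM); LC3-I/LC3-II processing by Western blot of 50 µg protein with monoclonal anti-LC3 antibody.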

HeLa [39] = test: Cytotoxicity against human HeLa cells assessed as decrease in cell survival at 25 uM after 24 hrs by trypan blue exclusion assay relative to control; type: functional; conditions: read-out: Survival; in short: as §4
HeLa [40] = test: Induction of apoptosis in human HeLa cells assessed as increase in caspase 3/7 activity at 25 uM after 24 hrs by DEVD-based fluorometric analysis; type: functional, cell-based; in short: as §8

Question: With `COc1ccccc1CNCCCCCCNCCCCCCCCNCCCCCCNCc1ccccc1OC` [METHOCTRAMINE] as the compound, how does the IC50 (Thymocyte) read?
Answer: The IC50 was > 100 µM.

Question: And the IC50 [1]?
Answer: Its IC50 is > 100 µM.

Question: What about the IC50 (HeLa [2]) of the same compound?
Answer: Its IC50 is > 100 µM.

Question: Which results are given for `c1ccc(C(CNCCCCCCNCCCCCCCCCCCCNCCCCCCNCC(c2ccccc2)c2ccccc2)c2ccccc2)cc1`?
Answer: Activity (HeLa [3]): Active; Activity (HeLa [4]): inactive; Activity (HeLa [5]): Active; Activity (HeLa [6]): Active; viability at 2 µM (HeLa [7]): 50%; Activity (HeLa [8]): inactive; Activity (HeLa [9]): Active; Activity (HeLa [10]): >50%; Activity (HeLa [11]): Active; Activity (HeLa [12]): inactive; Activity (HeLa [13]): Active; Activity (HeLa [14]): inactive; Activity (HeLa [15]): Active; Activity (HeLa [16]): inactive; Activity (HeLa [17]): Active; Activity (HeLa [18]): inactive; Activity (HeLa [19]): inactive; Activity (HeLa [20]): inactive; Activity (HeLa [21]): inactive; Activity (HeLa [22]): Active; Activity (HeLa [23]): Active; Activity (HeLa [24]): Active; IC50 [25]: 0.9 µM; IC50 (HeLa [26]): 0.6 µM; IC50 (HT-29 [27]): 1.1 µM; IC50 (HL-60 [28]): 0.7 µM; IC50 (LoVo [29]): 0.8 µM; IC50 (U2OS [30]): 0.4 µM; IC50 (SAOS-2 [31]): 0.3 µM; IC50 (HT-29 [32]): 2.4 µM; IC50 [33]: 2.8 µM; IC50 (LoVo [34]): 2 µM; IC50 (HL-60 [35]): 1.9 µM; IC50 (U2OS [36]): 1.1 µM; IC50 (SAOS-2 [37]): 0.9 µM; IC50 (Thymocyte): 6.8 µM; IC50 [1]: 4.3 µM; IC50 (HeLa [2]): 1.6 µM

Question: With `CCNCCCNCCCNCCCNCC` [BIS(ETHYL)NORSPERMINE] as the compound, how does the Activity (HeLa [38]) read?
Answer: The Activity was “inactive”.

Question: And the viability at 25 µM (HeLa [39])?
Answer: Its viability at 25 µM is 50%.

Question: And the Activity (HeLa [40])?
Answer: Its Activity is “Active”.
